≈ marks a conversion by molar mass, not a printed value. Calls of active or inactive are those of the source. The rule behind the calls is not given here.
How the values were obtained:
[1] = test system: Mycobacterium tuberculosis; assay: Antimycobacterial activity against Mycobacterium tuberculosis 08-0781 assessed as microbial susceptibility by agar proportion method; format: functional, organism-based
How it was run: (§1)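 Clinical isolates freshly subcultured on Löwenstein-Jensen medium, held at 37°C no longer than 4 weeks. Fluoroquinolone stocks 1 mg/ml in 0.1 N NaOH, filter sterilized, kept at −20°C under 2 months. Standard proportion method on 7H11 agar; breakpoints 2 mg/liter ofloxacin, 0.5 mg/liter moxifloxacin and gatifloxacin; scored susceptible or resistant.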

[2] = test system: Mycobacterium tuberculosis; assay: Antimycobacterial activity against Mycobacterium tuberculosis 08-0774 assessed as microbial susceptibility by agar proportion method; format: functional, organism-based; how it was run: as §1
[3] = test system: Mycobacterium tuberculosis; assay: Antimycobacterial activity against Mycobacterium tuberculosis 08-0781 by resazurin microtiter assay; format: functional
How it was run: (§2)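 Isolates taken from fresh Löwenstein-Jensen subcultures grown at 37°C for at most 4 weeks. Drug stocks 1 mg/ml in 0.1 N NaOH, filter sterilized, stored at −20°C less than 2 months. MIC read by resazurin microtiter assay following a previously described protocol.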

[4] = test system: Mycobacterium tuberculosis; assay: Antimycobacterial activity against Mycobacterium tuberculosis 08-0762 by resazurin microtiter assay; format: functional; how it was run: as §2
[5] = test system: Mycobacterium tuberculosis; assay: Antimycobacterial activity against Mycobacterium tuberculosis 08-0789 by resazurin microtiter assay; format: functional; how it was run: as §2
[6] = test system: Mycobacterium tuberculosis; assay: Antimycobacterial activity against Mycobacterium tuberculosis 08-0774 by resazurin microtiter assay; format: functional; how it was run: as §2
[7] = test system: Mycobacterium tuberculosis; assay: Antimycobacterial activity against Mycobacterium tuberculosis 08-0764 assessed as microbial susceptibility by agar proportion method; format: functional, organism-based; how it was run: as §1
[8] = test system: Mycobacterium tuberculosis; assay: Antimycobacterial activity against Mycobacterium tuberculosis 08-0782 by resazurin microtiter assay; format: functional; how it was run: as §2
[9] = test system: Mycobacterium tuberculosis; assay: Antimycobacterial activity against Mycobacterium tuberculosis 08-0762 assessed as microbial susceptibility by agar proportion method; format: functional, organism-based; how it was run: as §1
[10] = test system: Mycobacterium tuberculosis; assay: Antimycobacterial activity against Mycobacterium tuberculosis 08-0789 assessed as microbial susceptibility by agar proportion method; format: functional, organism-based; how it was run: as §1
[11] = test system: Mycobacterium tuberculosis; assay: Antimycobacterial activity against Mycobacterium tuberculosis 08-0782 assessed as microbial susceptibility by agar proportion method; format: functional, organism-based; how it was run: as §1
[12] = test system: Mycobacterium tuberculosis; assay: Antimycobacterial activity against Mycobacterium tuberculosis 08-0764 by resazurin microtiter assay; format: functional; how it was run: as §2

Compound | Activity [1] | Activity [2] | MIC [3] [µg/mL] | MIC [4] [µg/mL] | MIC [5] [µg/mL] | MIC [6] [µg/mL] | Activity [7] | MIC [8] [µg/mL] | Activity [9] | Activity [10] | Activity [11] | MIC [12] [µg/mL]
COc1c(N2CCNC(C)C2)c(F)cc2c(=O)c(C(=O)O)cn(C3CC3)c12 (stereo unspecified) [GATIFLOXACIN] | Active | Active | ≤ 0.062 | ≤ 0.062 | ≤ 0.062 | ≤ 0.062 | Active | 0.125 (≈ 0.333 µM) | Active | Active | Active | ≤ 0.062
CC1COc2c(N3CCN(C)CC3)c(F)cc3c(=O)c(C(=O)O)cn1c23 (stereo unspecified) [OFLOXACIN] | Active | Active | ≤ 0.25 | 0.5 (≈ 1.38 µM) | 0.5 (≈ 1.38 µM) | ≤ 0.25 | Active | 0.5 (≈ 1.38 µM) | Active | Active | Active | 0.5 (≈ 1.38 µM)
COc1c(N2C[C@@H]3CCCN[C@@H]3C2)c(F)cc2c(=O)c(C(=O)O)cn(C3CC3)c12 [MOXIFLOXACIN] | Active | Active | ≤ 0.125 | ≤ 0.125 | ≤ 0.125 | ≤ 0.125 | Active | ≤ 0.125 | Active | Active | Active | ≤ 0.125

— ChEMBL document CHEMBL1649247, “Fluoroquinolone resistance in Mycobacterium tuberculosis and mutations in gyrA and gyrB” (2009)
